Experimental data gathered from unrelated publications.
Lines come from different studies, so protocols differ.
PNLIP: Pancreatic triacylglycerol lipase (PNLIP, Sus scrofa, UniProt P00591)
TMPRSS13: TMPRSS13 (Homo sapiens, UniProt Q9BYE2)
CHRM2: Muscarinic acetylcholine receptor M2 (CHRM2, Homo sapiens, UniProt P08172)

Structure (SMILES) | target | effect on | action | method | measurement | value
C=CCc1ccc(O)c(-c2cc(CC=C)ccc2O)c1 | PNLIP | enzyme activity | inhibitor | fluorescence | IC50 | 3240 nM
CS(=O)(=O)N[C@@H](CCC(N)=O)C(=O)N[C@@H](Cc1ccccc1)C(=O)N[C@@H](CCCNC(=N)N)C(=O)c1nccs1 | TMPRSS13 | cell-free assay |  |  | Ki | 355 nM
C[C@H](CCCOS(=O)(=O)O)[C@H]1CC[C@H]2[C@@H]3CC[C@H]4C[C@@H](O)CC[C@]4(C)[C@H]3CC[C@]12C | CHRM2 | cAMP | antagonist |  | IC50 | 9050 nM
COc1cc2c(cc1OC)CN(CCc1ccc(NC(=O)c3cccc4c(=O)c5cccc(OC)c5[nH]c34)cc1)CC2 | CHRM2 | cell-free assay |  |  | Ki | 466 nM
O=C1Nc2ccc3ncsc3c2/C1=C/c1cnc[nH]1 | Serine/threonine-protein kinase Nek7 (NEK7, Homo sapiens, UniProt Q8TDX7) | enzyme activity | inhibitor |  | IC50 | 11900 nM
OB1OCc2cc(F)ccc21 | Carbapenem-hydrolyzing beta-lactamase KPC (KPC-2, Klebsiella pneumoniae, UniProt Q9F663) | enzyme activity | inhibitor |  | IC50 | 1100 nM
[2H]c1c([2H])c([C@]2([2H])CCCN2C(=O)C(C)(C)Oc2ccc3cn[nH]c3c2)c([2H])c([2H])c1C([2H])([2H])[2H] | Receptor-interacting serine/threonine-protein kinase 1 (RIPK1, Homo sapiens, UniProt Q13546) | enzyme activity | inhibitor |  | IC50 | 1.8 nM
C[C@H](NC(=O)[C@H](CCC(N)=O)NC(=O)CCCCNC(=N)N)C(=O)N[C@@H](CCCNC(=N)N)C(=O)c1nc2ccccc2s1 | TMPRSS13 | cell-free assay |  |  | Ki | 33 nM
COc1c2c(cc3c1-c1c(cc4c(c1OC)OCO4)C[C@H](C)[C@H](C)C3)OCO2 | PNLIP | enzyme activity | inhibitor | fluorescence | IC50 | 8650 nM
